# Rows were chosen to be rich in hits. Some 5.4% of all compounds tested hit in one or more screens of this group.
# Mdm2 MdmX PPI – inhibitors of human Mdm2-MdmX association, primary screen, cell-based, luminescence, split luciferase, SaOS-2, uHTS | SaOS-2 split-luciferase Mdm2/MdmX complementation | inhibition, % at 8 µM | Protein Mdm4 (Homo sapiens) + E3 ubiquitin-protein ligase Mdm2 (Homo sapiens), … | 330,000 compounds, 3% hits;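 active = inhibition of at least 50% at 8 µM in the primary screen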
# CSC inhib – cancer stem cell viability inhibitors, primary screen, luminescence; cancer stem cell-like cells viability; inhibition, % at 7.5 µM; 300,000 compounds, 1.1% hits; in the data active = inhibition above about 75%; inconclusive = no clear call, values can overlap the other calls; tested in HMLE shEcad cells
# aSyn UTR inh – MLPCN primary screen, SNCA 5' untranslated region | AID 1813, 2009 | 300,000 compounds, 0.82% hits | inhibition, % (tested at 7.5 µM) | alpha-synuclein 5'UTR reporter, inhibitor activity; in the data active = inhibition above about 60%; inconclusive = no clear call, values can overlap the other calls;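 note: H4 neuroglioblastoma cells stably carrying SNCA 5'UTR luciferase fusion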
# T cruzi inh – inhibitors of intracellular T. cruzi growth, primary screen, luminescence, NIH3T3 host cells; inhibition, % (concentration not given with the values); AID 1885, 2009; T. cruzi beta-gal in NIH3T3, 90 h; 300,000 compounds, 1.4% hits;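 active = mean inhibition across valid replicates above about 55%, limit read from the data; inconclusive = mean below that limit but half or more replicates reach it; inactive = mean below it, under half of replicates reach it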;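 note: signal also drops with host cell toxicity which is not excluded here; higher percent means less beta-gal luminescence so fewer parasites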
#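 Assay system: NIH/3T3 fibroblasts plus reporter T. cruzi. Amount: NIH/3T3 cells, 5,000 per well. Buffer or medium: DMEM, 2% fetal bovine serum. Doses: compound pinned at 50 nL/well, DMSO. Schedule: ≥90 h infection period, 3 h prior cell attachment. Signal: luminescent β-galactosidase signal after 60 min lysis. Read-out: parasite load inhibition, %.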
# SKKanGAS inh – S. pyogenes SKKanGAS growth inhibitors in kanamycin, primary screen, streptokinase expression inhibitor project, SKKanGAS strain, BacTiter-Glo luminescence. 300,000 compounds, 1.3% hits. inhibition, % at 7.5 µM. 6 h;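 active = mean replicate score, as percent of positive control median, at least 50; inconclusive = mean below 50 but one replicate at or above 50; inactive = mean and every replicate below 50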;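 note: strain carries kanamycin resistance gene driven by streptokinase promoter and grows in 40 µg/ml kanamycin; loss of luminescence reflects streptokinase promoter inhibition or plain growth inhibition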
# A number is an active result; - = inactive; ? = inconclusive; . = not tested or not shown.
SMILES,Mdm2 MdmX PPI,CSC inhib,aSyn UTR inh,T cruzi inh,SKKanGAS inh
CC1CC(C)CN(c2ncc3c(n2)CC(c2ccccc2Cl)CC3=O)C1 (centres undefined),-,83.7,-,-,62.6
Cc1nn2c(-c3ccccn3)ccnc2c1Br,-,-,-,-,-
COc1ccccc1NC(=O)C(C)NC(c1ccccc1)c1ccccc1 (centres undefined),-,-,-,-,-
Cc1ccc(NC2CCCN(C(=O)CSc3ccncc3)C2)cc1C (centres undefined),-,-,-,56.4,-
Cc1ccc(F)c(NC(=O)/C(C#N)=C(\O)c2ccc(C(C)(C)C)cc2)c1,-,79.1,-,-,59.1
CC(C)CCn1c(=O)c(C(=O)N/N=C/c2cccc(F)c2)c(O)c2ccccc21,-,-,-,-,81
COc1ccc(C(=O)c2sc(Nc3ccccc3)nc2N)cc1,-,.,-,-,-
Cc1cccc(CN2CCCC(C(=O)c3ccc4c5c(cccc35)CC4)C2)n1 (centres undefined),-,-,-,-,65.0
CC(=O)N(Cc1ccc(F)cc1)c1cccc(C)c1C,-,-,-,-,-
CN(C)c1ccc(/C=C/c2c([N+](=O)[O-])c(=O)n(C)c(=O)n2C)cc1,-,.,-,-,52
CC1CCc2cc(F)cc3c(=O)c(C(=O)O)cn1c23 (centres undefined),-,-,-,-,-
Cc1ccc(C)c(N2CCN(C(=O)CCC(=O)N3CCOc4ccc(Cl)cc43)CC2)c1,-,-,-,55,-
Cn1c(O)c(N=NC(=S)Nc2ccccc2F)c2cc(S(=O)(=O)N3CCOCC3)ccc21,.,.,94.9,-,?
S=C(Nc1ccccc1Cl)N(Cc1ccccc1)Cc1cccnc1,-,-,-,62,-
Cc1c(NC(=O)c2n[nH]c(=O)c3ccccc23)c(=O)n(-c2ccccc2)n1C,-,-,-,-,-
Cc1ccc(/C=C2/Sc3ccc(C(=O)NCCN4CCOCC4)cc3NC2=O)cc1,-,-,-,-,-
Cc1ccc(NC(=O)C2CCCC2)cc1Cl,-,.,-,-,-
CO[C@H]1C=CO[C@@]2(C)Oc3c(C)c(O)c4c(O)c(c(C=NN5CCN(C6CCCC6)CC5)c(O)c4c3C2=O)NC(=O)C(C)=CC=C[C@H](C)[C@H](O)[C@@H](C)[C@@H](O)[C@@H](C)[C@H](OC(C)=O)[C@@H]1C,-,.,-,-,105
CCc1c(C(C)=O)oc2ccc3c(C)cc(=O)oc3c12,-,-,-,-,-
Cc1ccc(C)c(OCC(=O)N2CCN(c3ncccn3)CC2)c1,-,-,.,.,.
O=C(NCCS(=O)(=O)N1CCN(c2ccc(F)cc2)CC1)c1ccc(Br)o1,-,-,127.2,-,-
C/C(=N\Nc1ccc(Cl)c(Cl)c1)c1ccc(-n2ccnc2)cc1,-,-,-,-,81.3
CCn1c(-c2ccc(N)cc2)nc2ccccc21,-,-,-,-,-
COC(=O)COc1cc(Br)c(/C=C2/SC(=O)N(CC(=O)N3CCCC3)C2=O)cc1OC,-,-,-,-,-
COc1cc(OC)cc(-c2cc3nc(C)c(CCC(=O)NCc4ccccc4)c(C)n3n2)c1,-,-,75.0,-,-
SMILES,Mdm2 MdmX PPI,CSC inhib,aSyn UTR inh,T cruzi inh,SKKanGAS inh
CCOc1ccc(NC(=O)CN(C)C(=O)c2c(C)nn(-c3ccccc3)c2Cl)cc1OCC,-,-,-,-,-
CC1CC(NC(=O)c2c(O)nc3sccn3c2=O)CC(C)(C)C1 (centres undefined),-,-,-,-,50.1
Cc1cc(Nc2cccc([N+](=O)[O-])c2)c2ccccc2n1,-,-,-,-,-
O=C(OCc1c(F)cccc1Cl)c1cnc(Cl)c(Cl)c1,-,-,-,-,-
O=C(NCC(c1cccnc1)N1CCN(c2ccc(F)cc2)CC1)c1ccco1 (centres undefined),-,-,-,60,-
CCOC(=O)N/N=C/c1cn(Cc2ccc(Cl)cc2)c2ccccc12,-,-,69.7,-,-
CCOc1ccc2nc(NC(=O)c3ccoc3C)sc2c1,-,-,-,-,91
O=C(COc1ccccc1)Nc1cccc(-c2nc3cc4ccccc4cc3[nH]2)c1,-,88,-,-,67
CC(=O)Nc1ccc(-c2cc(-c3ccc(NC(C)=O)cc3)nc(-c3ccc(NC(C)=O)cc3)n2)cc1,-,-,-,-,-
CCOC(=O)C1=C(C)N2C(=C(C#N)[C@@H]1c1ccc(C(=O)OC)cc1)SC[C@@]2(O)C(C)(C)C,-,82.0,-,-,-
O=C(CCCn1c(=O)[nH]c2cc(Cl)ccc2c1=O)NCCCN1CCN(c2ccc(F)cc2)CC1,-,-,-,-,-

# Bioassay records: PubChem BioAssay, several laboratories
